The source of these data is ChEMBL document CHEMBL5154854, “Identification of a Vitamin-D Receptor Antagonist, MeTC7, which Inhibits the Growth of Xenograft and Transgenic Tumors In Vivo” (J Med Chem, 2022).

SMILES strings stand for the structures. Calls of active or inactive are those of the source. The rule behind the calls is not given here.

In data set [1] the test system is BE(2)-C. Description: Cytotoxicity against human BE2C cells assessed as reduction in cell viability incubated for 48 hrs by MTS assay. Type of data set: functional, cell-based. Conditions: dose 0.1-10 µM, DDE = dose-dependent effect. The method in brief:
(§1)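 Neuroblastoma lines seeded 5,000 cells/well, attached overnight, treated 48 h in complete medium (DMSO ≤0.2%); MTS reagent 1:10 in fresh RPMI 2–4 h, absorbance 490 nm.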

Data set [2] deals with Kelly. Description: Cytotoxicity against human Kelly cells assessed as reduction in cell viability incubated for 48 hrs by MTS assay. The format is functional, cell-based. As to conditions: dose 0.1-10 µM, DDE = dose-dependent effect. In a few lines:
as §1
In general terms: Tetrazolium dyes change colour on reduction, which living cells bring about.

Data set [3] relates to SH-SY5Y. Description: Cytotoxicity against human SH-SY5Y cells assessed as reduction in cell viability incubated for 48 hrs by MTS assay. As to conditions: dose 0.1-10 µM, DDE = dose-dependent effect. Type of data set: functional, cell-based. In a few lines: as §1
Data set [4] is described as follows: Downregulation of VDR expression in human BE2C cells at 1 uM incubated for 24 hrs by western blot analysis relative to control. Type of data set: functional, BE(2)-C. The method in brief:
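BE(2)-C neuroblastoma cells were treated for 24 h and immunoblotted for VDR, with β-actin or α-tubulin as loading control. Band intensities are reported as normalized densitometry.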

The target of data set [5] is T1, Vitamin D3 receptor (Homo sapiens) (UniProt P11473).
T1 sequence (whole entry): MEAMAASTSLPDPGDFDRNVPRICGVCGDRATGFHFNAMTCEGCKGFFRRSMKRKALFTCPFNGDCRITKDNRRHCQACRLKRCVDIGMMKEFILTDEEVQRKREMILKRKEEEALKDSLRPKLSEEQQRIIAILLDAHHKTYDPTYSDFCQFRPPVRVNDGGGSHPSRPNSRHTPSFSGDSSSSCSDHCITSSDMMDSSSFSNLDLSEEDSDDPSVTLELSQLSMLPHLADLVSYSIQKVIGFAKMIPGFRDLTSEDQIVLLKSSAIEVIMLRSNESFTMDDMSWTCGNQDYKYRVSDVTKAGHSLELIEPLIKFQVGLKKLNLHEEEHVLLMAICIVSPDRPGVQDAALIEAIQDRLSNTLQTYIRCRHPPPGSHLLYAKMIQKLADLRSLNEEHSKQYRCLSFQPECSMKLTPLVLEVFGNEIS
The data set can be described thus: Antagonist activity at VDR in human BE2C cells assessed as reduction in MYCN expression at 1 uM incubated for 24 hrs by western blot analysis relative to control. As to conditions: filed as antagonist. The format is cell-based. The method in brief: (§2)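 BE(2)-C cells given 1 μM for 24 h; immunoblot with β-actin or α-tubulin loading control; normalized densitometry.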
A general note: In western blotting, separated proteins are transferred to a membrane and probed.

For data set [6], the target named is T1, Vitamin D3 receptor (Homo sapiens). The data set can be described thus: Antagonist activity at VDR in human BE2C cells assessed as reduction in cyclin-D expression at 1 uM incubated for 24 hrs by western blot analysis relative to control. Type of data set: cell-based. Conditions: filed as antagonist. The method in brief:
as §2

In data set [7] the test system is SH-SY5Y. The data set can be described thus: Anti-tumor activity against human SH-SY5Y cells xenografted in NSG mouse assessed as reduction in tumor volume at 10 mg/kg, ip measured for 5 to 10 days. The format is functional, organism-based. As to conditions: time 5-10 day. In a few lines:
(§3)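 NSG mice, 6–8 weeks, injected subcutaneously in right flank with ES2 (250,000) or SH-SY5Y/BE(2)C (1 million) cells in cold matrigel/serum-free RPMI 1:1. Once palpable, 10 mg/kg IP M–F vs vehicle; volume (length × width2)[…]; BE(2)C and ES2 monitored alternate days; endpoint 2000 mm3; % change in volume, t-test.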
Background: In xenograft studies the graft and the host belong to different species.

Data set [8] has as its system BE(2)-C. Description: Anti-tumor activity against human BE2C cells xenografted in NSG mouse assessed as reduction in tumor volume at 10 mg/kg, ip measured for 5 to 8 days. Type of data set: functional, organism-based. As to conditions: time 5-8 day. In a few lines:
as §3

Data set [9] has as its system Tumor cell line. The data set can be described thus: Cytotoxicity against tumor cells in TH-MYCN +/+ transgenic neuroblastoma 129x1/SvJ.Tg (TH-MYCN)41Waw/Nci mouse model assessed as reduction in cell viability at 0.1 to 10 uM measured after 3 days by MTS assay. The format is functional, cell-based. Conditions: dose 0.1-10 µM, time 3.0 day. In a few lines:
(§4)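 Tumor cells mechanically dissociated from tumors of three homozygous TH-MYCN mice, grown as spheres in RPMI1640 with 20% FBS, 2-mercaptoethanol, pyruvate and NEAA; treated 3 days; viability by MTS; spheres imaged by light microscopy.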

Data set [10] deals with Tumor cell line. The data set can be described thus: Cytotoxicity against tumor cells in TH-MYCN +/+ transgenic neuroblastoma 129x1/SvJ.Tg (TH-MYCN)41Waw/Nci mouse model assessed as reduction in viability of tumor spheres measured after 3 days by light microscopy. The format is functional, cell-based. As to conditions: dose 1-4 µM, time 3.0 day, DDE = dose-dependent effect. In a few lines: as §4

In data set [11] the test system is Mus musculus. Description: Anti-tumor activity against TH-MYCN +/+ transgenic neuroblastoma 129x1/SvJ.Tg (TH-MYCN)41Waw/Nci mouse model assessed as reduction in tumor growth at 10 mg/kg, ip measured upto 7 days by ultrasound imaging analysis. The format is functional, organism-based. As to conditions: time <= 7.0 day. In a few lines: (§5)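 Homozygous TH-MYCN+/+ mice (129×1/SvJ background, genotyped) with spontaneous neuroblastoma dosed IP, vehicle n = 7, 10 mg/kg n = 8, six treatments; a 100 mg/kg group got three. Tumor burden by abdominal ultrasound under 1–3% isoflurane; tumors excised and weighed at end; groups compared by t-test.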

Data set [12] relates to Mus musculus. Description: Anti-tumor activity against tumor cells in TH-MYCN +/+ neuroblastoma 129x1/SvJ.Tg (TH-MYCN)41Waw/Nci mouse model assessed as reduction in tumor volume administered intraperitoneally measured on day 7 by ultrasound imaging analysis. The format is functional, organism-based. Conditions: route ip, time 7.0 day, DDE = dose-dependent effect. The method in brief: as §5

In data set [13] the test system is Mus musculus. Description: Anti-tumor activity against tumor cells in TH-MYCN +/+ neuroblastoma 129x1/SvJ.Tg (TH-MYCN)41Waw/Nci mouse model assessed as reduction in tumor weight at 10 mg/kg, ip measured on day 7 by ultrasound imaging analysis. The format is functional, organism-based. Conditions: time 7.0 day. The method in brief:
as §5

Data set [14] in a line: Toxicity in TH-MYCN +/+ transgenic neuroblastoma 129x1/SvJ.Tg (TH-MYCN)41Waw/Nci mouse model assessed as effect on CD45+ cells population at 10 mg/kg, ip qd by flow cytometry. Type of data set: organism-based. As to conditions: in vivo. In a few lines: (§6)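 Immune cells isolated from TH-MYCN tumor-bearing mice treated with vehicle or compound; CD45+, CD4+, CD8+, macrophage, patrolling monocyte/DC and CD11b+ populations quantified by flow cytometry with characterized markers.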

The nature of data set [15]: Toxicity in TH-MYCN +/+ transgenic neuroblastoma 129x1/SvJ.Tg (TH-MYCN)41Waw/Nci mouse model assessed as effect on CD4+ cells population at 10 mg/kg, ip qd by flow cytometry. Type of data set: organism-based. As to conditions: in vivo. The method in brief:
as §6

Data set [16] is described as follows: Toxicity in TH-MYCN +/+ transgenic neuroblastoma 129x1/SvJ.Tg (TH-MYCN)41Waw/Nci mouse model assessed as effect on CD8+ cells population at 10 mg/kg, ip qd by flow cytometry. The format is organism-based. Conditions: in vivo. The method in brief:
as §6

Data set [17] is described as follows: Toxicity in TH-MYCN +/+ transgenic neuroblastoma 129x1/SvJ.Tg (TH-MYCN)41Waw/Nci mouse model assessed as effect on macrophage population at 10 mg/kg, ip qd by flow cytometry. As to conditions: in vivo. Type of data set: organism-based. The method in brief:
as §6

Data set [18] in a line: Toxicity in TH-MYCN +/+ transgenic neuroblastoma 129x1/SvJ.Tg (TH-MYCN)41Waw/Nci mouse model assessed as effect on patrolling monocytes/DC+ cells population at 10 mg/kg, ip qd by flow cytometry. The format is organism-based. Conditions: in vivo. In a few lines:
as §6

Data set [19] in a line: Toxicity in TH-MYCN +/+ transgenic neuroblastoma 129x1/SvJ.Tg (TH-MYCN)41Waw/Nci mouse model assessed as effect on CD11b+ cells population at 10 mg/kg, ip qd by flow cytometry. As to conditions: in vivo. Type of data set: organism-based. In a few lines:
as §6

Data set [20] is described as follows: Anti-tumor activity against human SK-OV-3 cells xenografted in nude mouse assessed as animal survival at 10 mg/kg, ip measured upto 36 days. Conditions: SK-OV-3, 864 h.
The subject of data set [21] is SK-OV-3. Description: Anti-tumor activity against human SK-OV-3 cells xenografted in nude mouse assessed as reduction in tumor growth at 10 mg/kg, ip measured for 1 to 39 days. Conditions: time 1-39 day.

For `CC(C)CCC[C@@H](C)[C@H]1CC[C@@H]2[C@]1(C)CCC1[C@]23C=C[C@]2(C[C@@H](OC(=O)CBr)CC[C@]12C)n1c(=O)n(C)c(=O)n13` (stereo partly specified), the Activity entry in data set [1] was “Dde”; in data set [2], “Dde”; in [3], “Dde”; in data set [10], “Dde”; in [12] it was “Dde”; in data set [14], “Non-Toxic”. In addition, the Activity result in [15], in data set [16], in data set [17], in [18] and in data set [19] was “Non-Toxic” in each case. The “fold change (FC)” value in [4] stood at 0.83; in data set [5] it was 0.68; in data set [6], 0.8. The outcome in data set [7], in [8], in [9], in data set [11], in [13] and in [21] was Active. In data set [20], the survival at 10 mg/kg was 100%.
